Measurements from different studies.
Each line is one published result; the experiments were not run side by side.
Target: Serine/threonine-protein kinase 24 (STK24, Homo sapiens, UniProt Q9Y6E0)

| SMILES | assay | test system | setting | quantity | value |
| --- | --- | --- | --- | --- | --- |
| CCCS(=O)(=O)Nc1ccc(F)c(C(=O)c2c[nH]c3ncc(-c4ccc(Cl)cc4)cc23)c1F | enzyme activity, inhibitor |  | 1 µM | inhibition | < 20% |
| COc1cc2ncnc(Nc3ccc(Oc4ccccc4)c(C)c3C)c2cc1OC | enzyme activity, inhibitor |  | 1 µM | inhibition | 10% |
| O=C(N[C@H]1CCCCC/C=C\C2C[C@@]2(C(=O)O)NC(=O)[C@@H]2C[C@@H](Oc3ccncc3)CN2C1=O)OC1CCCC1 (stereo partly drawn) | binding, competition with immobilised ligand |  | 1 µM | remaining binding | 81% |
| CN(c1nccc(-c2cnn3ncccc23)n1)C1CC1 | cell-free assay |  | 1 µM | remaining signal | 100% |
| CC/C(=N\NC(=O)NCc1cccc(O)c1)c1ccc(O)c(C)c1O | enzyme activity, inhibitor |  | 0.1 µM | inhibition | 4.3% |
| Cc1cc(NC(=O)c2cccc3cc(-c4cccc5[nH]nc(N)c45)ccc23)ccc1F | enzyme activity, inhibitor |  | 0.1 µM | activity vs control | 116% |
| O=C(Nc1cccnn1)N1CCC(=Cc2cccc(Oc3ccc(C(F)(F)F)cn3)c2)CC1 | cell-free assay, competition with immobilised ligand |  | 1 µM | remaining binding | 100% |
| COc1cc2ncnc(Nc3ccc(F)c(Cl)c3)c2cc1OCCCN1CCOCC1 | cell-free assay |  | 0.5 µM | remaining signal | 102% |
| O=C(Nc1cnn(-c2csc(C(=O)NC3COC3)c2)c1)Nc1c(F)cccc1Cl | enzyme activity, inhibitor |  | 5 µM | remaining activity | 81.6% |
| Cn1c2c(c3ccc(Cl)c(Cl)c31)C(C#N)C1(CCOCC1)NC2=O (stereo not drawn) | thermal stability, DSF |  | 10 µM | ΔTm | -0.3 °C |
| COc1cc(/C=C/C(=O)CC(=O)/C=C/c2ccc(O)c(OC)c2)ccc1O | enzyme activity, inhibitor |  | 1 µM | activity vs control | 91% |
| Cc1ccc(Nc2nccc(N(C)c3ccc4c(C)n(C)nc4c3)n2)cc1S(N)(=O)=O | enzyme activity, inhibitor |  | 0.3 µM | inhibition | -5% |
| COc1cccc2c(NCc3ccccc3)nc(-n3c(N)nc4ccccc43)nc12 | target engagement in cells, inhibitor, chemoproteomics |  | 20 mM | inhibition | -9.9% |
| COc1ccc2c(c1)O[C@H](c1ccc(OC)c(OC)c1)C[C@@H]2NC(=O)C1(c2ccc3c(c2)OC(F)(F)O3)CC1 | cell-free assay, competition with immobilised ligand |  | 1 µM | remaining binding | 92% |
| Cn1c2c(Cl)c(Cl)ccc2c2cc[nH]c(=O)c21 | thermal stability, DSF |  | 10 µM | ΔTm | 1.3 °C |
| CNC(=O)c1cc(Oc2ccc(NC(=O)Nc3ccc(Cl)c(C(F)(F)F)c3)cc2)ccn1 | enzyme activity, inhibitor |  | 0.3 µM | inhibition | -9% |
| CCOCCn1cc(C(=O)Nc2ccc(-n3nc(-c4cccnc4)cc3C(F)(F)F)cn2)ccc1=O | cell-free assay, competition with immobilised ligand |  | 1 µM | remaining binding | 100% |

| SMILES | assay | test system | setting | quantity | value |
| --- | --- | --- | --- | --- | --- |
| Cn1c2c(c3ccc(Cl)c(Cl)c31)C(C#N)C1(CCN(C(=O)OC(C)(C)C)CC1)NC2=O (racemic) | thermal stability, DSF |  | 10 µM | ΔTm | 0 °C |
| Oc1ccc(-c2nc(-c3ccncc3)c(-c3ccc(F)cc3)[nH]2)cc1 | cell-free assay |  | 0.5 µM | remaining signal | 95.2% |
| CN(C)c1ncnc(-c2ccc3nc(Nc4cc(CN5CCN(C(=O)CC(F)(F)F)CC5)ccn4)[nH]c3c2)c1Cl | cell-free assay, competition with immobilised ligand |  | 1 µM | remaining binding | 90% |
| CCN1CCN(Cc2ccc(NC(=O)c3ccc(C)c(/C=C/c4cnc5[nH]ccc5c4OC)c3)cc2C(F)(F)F)CC1 | target engagement in cells, inhibitor, chemoproteomics | A-375 | 50 nM | inhibition | -17% |
| Nc1c(C(=O)NCc2ccc(C(=O)NCCCC3CCCCC3)cc2)cnn1-c1ccccc1 | cell-free assay, competition with immobilised ligand |  | 0.1 µM | remaining binding | 91% |
| CCN(CC)CCNC(=O)c1c(C)[nH]c(/C=C2\C(=O)Nc3ccc(F)cc32)c1C | cell-free assay |  | 0.5 µM | remaining signal | 39.7% |
| C[C@@H]1CN(c2cc(-c3nn(C)c4ccc(OC5(C)CC5)cc34)ncn2)C[C@H](C)O1 | cell-free assay, competition with immobilised ligand |  | 1 µM | remaining binding | 79% |
| Cn1c2c(Cl)c(Cl)ccc2c2cn[nH]c(=O)c21 | thermal stability, DSF |  | 10 µM | ΔTm | 0.7 °C |
| Cn1cncc1C1=CN(c2ncnc3[nH]cnc23)CCS1 | enzyme activity, inhibitor, radiometric |  | 2 µM | inhibition | -15.6% |
| CCN1CCN(Cc2ccc(NC(=O)c3ccc(C)c(Oc4ccnc5[nH]ccc45)c3)cc2C(F)(F)F)CC1 | target engagement in cells, inhibitor, chemoproteomics | Huh-7 | 1 µM | inhibition | -56% |
| O=C1NC(=O)c2cc(Nc3ccc(F)cc3)c(Nc3ccc(F)cc3)cc21 | cell-free assay |  | 0.5 µM | remaining signal | 93.7% |
| CC(C)(C)c1nc2c(s1)c1nc(N)ncc1c1ccc(NS(=O)(=O)c3c(F)cccc3F)c(F)c12 | enzyme activity, inhibitor, radiometric |  | 1 µM | remaining activity | 28% |
| CCCCNc1ncc2c(-c3ccc(F)cc3)nn(C[C@H]3CC[C@H](N)CC3)c2n1 | target engagement in cells, inhibitor, chemoproteomics |  | 20 mM | inhibition | 8.3% |
| Cn1c2c(c3ccc(Cl)c(Cl)c31)C(C#N)C1(CCNCC1)NC2=O (racemic) | thermal stability, DSF |  | 10 µM | ΔTm | -0.7 °C |
| NS(=O)(=O)c1cc(NC(=O)C2(c3ccccc3Cl)CC2)ccc1Oc1cccc(Cl)c1 | cell-free assay, competition with immobilised ligand |  | 1 µM | remaining binding | 93% |
| COc1cc(Nc2cnc(C#N)c(O[C@H](C)CN(C)C)n2)ncc1-c1cnn(C)c1 | enzyme activity, inhibitor, radiometric |  | 1 µM | remaining activity | 89% |
